Reference: ChEMBL document CHEMBL3272291, “Potential hypolipidemic agents derived from 3-hydroxy-17,17-dimethylgona-1,3,5(10),8,11,13-hexaene” (J Med Chem, 1977)

Experiments:
Rattus norvegicus [1] = assay: Cholesterol-lowering activity in propylthiouracil-induced hypercholesterolemic rat model assessed as change in plasma cholesterol at 20 mg/kg administered intragastrically relative to control; assay type: functional; details: route intragastric
How it was run: (§1)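 Male rats made hypercholesterolemic with propylthiouracil; compounds given intragastrically. Read-out is the percent change in plasma cholesterol concentration versus control. n=8 for control and for treated animals. Significance is by Student's t, with t greater than 1.65 taken as p < 0.05.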

Rattus norvegicus [2] = assay: Cholesterol-lowering activity in propylthiouracil-induced hypercholesterolemic rat model assessed as change in plasma cholesterol at 10 mg/kg administered intragastrically relative to control; assay type: functional; details: route intragastric; how it was run: as §1
Rattus norvegicus [3] = assay: Cholesterol-lowering activity in propylthiouracil-induced hypercholesterolemic rat model assessed as change in plasma cholesterol at 5 mg/kg administered intragastrically relative to control; assay type: functional; details: route intragastric; how it was run: as §1
Mus musculus [4] = assay: Uterotropic activity in immature mouse assessed as change in uterus weight at 625 mg/kg, sc relative to control; assay type: organism-based; set-up: dose 625 mg/kg, route subcutaneous; details: in vivo
How it was run: (§2)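 Immature mice dosed subcutaneously or intragastrically. Uterine weight (mg) is compared between treated and control groups, reported as mean ± spread. n=10 for control and for treated animals.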

Mus musculus [5] = assay: Uterotropic activity in immature mouse assessed as change in uterus weight at 250 mg/kg, sc relative to control; assay type: organism-based; set-up: dose 250 mg/kg, route subcutaneous; details: in vivo; how it was run: as §2
Mus musculus [6] = assay: Uterotropic activity in immature mouse assessed as change in uterus weight at 25 mg/kg, sc relative to control; assay type: Functional, organism-based; set-up: dose 25 mg/kg, route subcutaneous; details: in vivo; how it was run: as §2
Mus musculus [7] = assay: Uterotropic activity in immature mouse assessed as change in uterus weight at 250 mg/kg administered intragastrically relative to control; assay type: organism-based; set-up: dose 250 mg/kg, route intragastric; details: in vivo, po; how it was run: as §2
Rattus norvegicus [8] = assay: Hypolipidemic activity in normal rat assessed as reduction in cholesterol level at 0.2 % administered in diet for 5 days; assay type: functional; set-up: scale not given: the % may be the effect or the level left
How it was run: (§3)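 Normal rats received compound at 0.2% in the diet. Plasma cholesterol and triglyceride are expressed as % of control. n=8 for control and for treated animals. Significance is by Student's t, with t greater than 1.65 taken as p < 0.05.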

Rattus norvegicus [9] = assay: Hypolipidemic activity in normal rat assessed as reduction in triglyceride level at 0.2 % administered in diet for 5 days; assay type: functional; set-up: scale not given: the % may be the effect or the level left; how it was run: as §3

| SMILES | Activity (Rattus norvegicus [2]) [%] | Activity (Mus musculus [5]) [mg] | Activity (Mus musculus [6]) [mg] | other results |
| --- | --- | --- | --- | --- |
| CC1(C)CCc2c1ccc1c2CCc2cc(O)ccc2-1 | -16 | 22.6 |  | Activity (Rattus norvegicus [1]): -10%; Activity (Rattus norvegicus [3]): 4%; Activity (Mus musculus [4]): 34.9 mg |
| COc1ccc2c(c1)CCc1c-2ccc2c1CCC2(C)C | 1 | 22.6 |  |  |
| CCN(CC)CCOc1ccc2c(c1)CCc1c-2ccc2c1CCC2(C)C.O=C(O)C(=O)O | -19 |  | 16.4 | Activity (Rattus norvegicus [3]): -14% |
| CC1(C)CCc2c1ccc1c2CCc2cc(OCCN3CCCC3)ccc2-1 | -17 |  | 11.2 | Activity (Rattus norvegicus [3]): -5%; Activity (Mus musculus [7]): 8.1 mg |
| CC(C)(Oc1ccc2c(c1)CCc1c-2ccc2c1CCC2(C)C)C(=O)O | -18 |  | 17.2 | Activity (Rattus norvegicus [8]): 75%; Activity (Mus musculus [7]): 8.4 mg; Activity (Rattus norvegicus [9]): 69% |
| CCOC(=O)C(C)(C)Oc1ccc2c(c1)CCc1c-2ccc2c1CCC2(C)C | -9 |  |  |  |
| CN1C(=O)[C@@H]2CC[C@@H]1[C@@H](OC(=O)C(C)(C)Oc1ccc3c(c1)CCc1c-3ccc3c1CCC3(C)C)C2 | -4 |  |  |  |
| CC(Oc1ccc2c(c1)CCc1c-2ccc2c1CCC2(C)C)C(=O)O (configuration not stated) | 3 |  |  |  |
| CCOC(=O)COc1ccc2c(c1)CCc1c-2ccc2c1CCC2(C)C | 8 |  |  |  |
| CC(C)(CO)Oc1ccc2c(c1)CCc1c-2ccc2c1CCC2(C)C | -25 | 13.4 |  |  |
| COC(=O)CCC(=O)OCC(C)(C)Oc1ccc2c(c1)CCc1c-2ccc2c1CCC2(C)C | -18 | 15.7 |  |  |
| CC(C)(COC(=O)CCC(=O)O)Oc1ccc2c(c1)CCc1c-2ccc2c1CCC2(C)C | -7 |  | 20.6 |  |
| CCOC(=O)C(C)(C)Oc1ccc(Cl)cc1 [CLOFIBRATE] | 1 |  |  | Activity (Rattus norvegicus [8]): 72%; Activity (Rattus norvegicus [9]): 43% |
